Data: ChEMBL document CHEMBL1268915, “Optimization of a series of dipeptides with a P3 threonine residue as non-covalent inhibitors of the chymotrypsin-like activity of the human 20S proteasome” (Bioorg Med Chem Lett, 2010)
Active and inactive are the calls of the source. No cut-off for these calls is given here. Residues, ends and D or L forms follow the SMILES beside them. *: point of attachment. NHBn = c1ccc(CN*)cc1; Bn = c1ccc(C*)cc1

What was measured:
[1] = Inhibition of chymotrypsin-like activity of human 20s proteasome beta2 subunit in human erythrocyte assessed as hydrolysis of Ac-WLA-AMC fluorogenic substrate
[2] = molecular target: Prothrombin (Homo sapiens) (UniProt P00734); assay: Inhibition of human thrombin at 100 uM
Homo sapiens [3] = organism: Homo sapiens; assay: Inhibition of human elastase at 100 uM
[4] = Inhibition of chymotrypsin-like activity of human 20s proteasome beta5 subunit in human erythrocyte assessed as hydrolysis of Ac-WLA-AMC fluorogenic substrate
[5] = molecular target: T1, Calpain-1 catalytic subunit (Homo sapiens) (UniProt P07384); assay: Inhibition of human calpain 1 at 100 uM
T1 sequence (whole entry): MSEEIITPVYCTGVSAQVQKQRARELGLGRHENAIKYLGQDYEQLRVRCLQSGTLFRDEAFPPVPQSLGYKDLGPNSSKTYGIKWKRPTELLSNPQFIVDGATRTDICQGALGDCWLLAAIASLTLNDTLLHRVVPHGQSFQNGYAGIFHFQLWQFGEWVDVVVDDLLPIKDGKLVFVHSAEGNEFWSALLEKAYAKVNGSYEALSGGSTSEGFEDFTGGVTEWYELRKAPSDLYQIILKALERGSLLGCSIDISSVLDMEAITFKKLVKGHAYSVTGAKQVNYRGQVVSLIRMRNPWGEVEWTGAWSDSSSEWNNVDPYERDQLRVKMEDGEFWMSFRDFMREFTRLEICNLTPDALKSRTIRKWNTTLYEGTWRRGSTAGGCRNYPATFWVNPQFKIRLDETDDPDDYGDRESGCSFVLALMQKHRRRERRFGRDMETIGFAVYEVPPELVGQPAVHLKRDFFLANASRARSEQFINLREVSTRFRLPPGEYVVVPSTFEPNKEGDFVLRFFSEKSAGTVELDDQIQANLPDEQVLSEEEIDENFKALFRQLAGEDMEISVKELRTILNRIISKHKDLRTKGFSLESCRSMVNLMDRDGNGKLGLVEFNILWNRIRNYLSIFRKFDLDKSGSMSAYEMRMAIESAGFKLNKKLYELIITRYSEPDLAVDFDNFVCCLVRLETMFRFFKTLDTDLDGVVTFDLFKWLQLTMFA

Homo sapiens [6] = organism: Homo sapiens; assay: Inhibition of human chymotrypsin at 100 uM
[7] = molecular target: Procathepsin L (Homo sapiens) (UniProt P07711); assay: Inhibition of human cathepsin L at 100uM
[8] = molecular target: Tissue-type plasminogen activator (Homo sapiens) (UniProt P00750); assay: Inhibition of tissue plasminogen activator at 100 uM
[9] = Cytotoxicity against human Calu6 cells assessed as cellular ATP level after 72 hrs by luminescence-based ATPlite assay; format: cell-based, Calu-6; conditions: read-out: LC50
In short: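 Calu6 cells, 2000 per well, incubated with compound for 72 h. Viability read as cellular ATP by luminescence (ATPlite). Values are means of at least three independent experiments.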

[10] = molecular target: Plasminogen (Homo sapiens) (UniProt P00747); assay: Inhibition of human plasmin at 100 uM
[11] = molecular target: T2, Coagulation factor XII (Homo sapiens) (UniProt P00748); assay: Inhibition of human coagulation factor beta 12a at 100 uM
T2 sequence (whole entry): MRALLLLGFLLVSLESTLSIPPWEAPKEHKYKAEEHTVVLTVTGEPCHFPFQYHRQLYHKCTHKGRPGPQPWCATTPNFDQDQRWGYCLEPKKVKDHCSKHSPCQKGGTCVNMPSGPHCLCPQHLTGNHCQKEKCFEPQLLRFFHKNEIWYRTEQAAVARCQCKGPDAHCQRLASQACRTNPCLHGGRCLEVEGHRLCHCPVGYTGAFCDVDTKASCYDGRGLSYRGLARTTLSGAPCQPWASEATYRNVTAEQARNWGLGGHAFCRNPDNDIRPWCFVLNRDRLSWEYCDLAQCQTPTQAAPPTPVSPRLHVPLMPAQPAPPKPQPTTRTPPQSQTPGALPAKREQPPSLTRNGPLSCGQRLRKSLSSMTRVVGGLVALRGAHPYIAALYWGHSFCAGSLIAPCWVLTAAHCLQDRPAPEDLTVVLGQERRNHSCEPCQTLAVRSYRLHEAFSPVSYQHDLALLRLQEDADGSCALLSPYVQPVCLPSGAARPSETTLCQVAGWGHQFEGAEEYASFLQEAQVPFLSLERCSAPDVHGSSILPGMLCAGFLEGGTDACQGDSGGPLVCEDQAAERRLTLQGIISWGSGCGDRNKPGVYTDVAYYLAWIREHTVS

Trypsin (Homo sapiens) = Trypsin (Homo sapiens) (UniProt P07477+P07478+P35030); assay: Inhibition of human trypsin at 100 uM; format: protein assay
[12] = molecular target: Cathepsin B (Homo sapiens) (UniProt P07858); assay: Inhibition of human cathepsin B at 100uM
[13] = Inhibition of chymotrypsin-like activity of human 20s proteasome beta-1 subunit in human erythrocyte assessed as hydrolysis of Ac-WLA-AMC fluorogenic substrate
[14] = (§1) Inhibition of TNF-alpha-induced NF-kappaB activation in human HEK293 cells after 3 hrs by luciferase reporter gene assay; format: cell-based; conditions: HEK293, 3 h
In short: (§2)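 NF-κB-luciferase reporter in HEK293 cells (10,000 per well). Cells were pre-incubated with compound for 1 h, then stimulated with 10 ng/ml TNF-α for 3 h with compound still present. IC50 and percentage inhibition were reported as means of at least three independent experiments.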

HEK293 = assay: as §1; format: cell-based; set-up: concentration or dose not given beside the values; conditions: dose or concentration not given here; in short: as §2

Chain of Tissue-type plasminogen activator (Homo sapiens) (P00750 36-562 limits assumed): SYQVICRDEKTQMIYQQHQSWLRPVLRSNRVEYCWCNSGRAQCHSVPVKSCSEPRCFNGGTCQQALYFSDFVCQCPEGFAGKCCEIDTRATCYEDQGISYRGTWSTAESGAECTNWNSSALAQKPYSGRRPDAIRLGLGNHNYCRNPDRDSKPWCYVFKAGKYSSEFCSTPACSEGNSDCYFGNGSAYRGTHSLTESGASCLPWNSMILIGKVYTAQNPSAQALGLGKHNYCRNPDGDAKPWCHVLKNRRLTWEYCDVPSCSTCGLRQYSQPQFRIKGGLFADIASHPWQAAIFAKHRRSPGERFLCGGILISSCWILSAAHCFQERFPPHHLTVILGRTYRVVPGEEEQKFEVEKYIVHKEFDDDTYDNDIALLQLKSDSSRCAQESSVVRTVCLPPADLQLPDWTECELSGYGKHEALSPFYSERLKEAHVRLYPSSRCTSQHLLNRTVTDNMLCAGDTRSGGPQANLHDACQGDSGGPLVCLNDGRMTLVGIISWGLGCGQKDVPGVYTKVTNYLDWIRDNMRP
Chain of Procathepsin L (Homo sapiens) (P07711 114-333 limits assumed): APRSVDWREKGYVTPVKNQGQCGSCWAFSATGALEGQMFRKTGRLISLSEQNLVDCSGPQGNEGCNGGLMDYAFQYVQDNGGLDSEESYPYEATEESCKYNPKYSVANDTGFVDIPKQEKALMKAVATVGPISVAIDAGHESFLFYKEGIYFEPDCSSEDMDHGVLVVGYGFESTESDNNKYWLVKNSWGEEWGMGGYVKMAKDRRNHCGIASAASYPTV
Chain of Plasminogen (Homo sapiens) (P00747 97-580 limits assumed): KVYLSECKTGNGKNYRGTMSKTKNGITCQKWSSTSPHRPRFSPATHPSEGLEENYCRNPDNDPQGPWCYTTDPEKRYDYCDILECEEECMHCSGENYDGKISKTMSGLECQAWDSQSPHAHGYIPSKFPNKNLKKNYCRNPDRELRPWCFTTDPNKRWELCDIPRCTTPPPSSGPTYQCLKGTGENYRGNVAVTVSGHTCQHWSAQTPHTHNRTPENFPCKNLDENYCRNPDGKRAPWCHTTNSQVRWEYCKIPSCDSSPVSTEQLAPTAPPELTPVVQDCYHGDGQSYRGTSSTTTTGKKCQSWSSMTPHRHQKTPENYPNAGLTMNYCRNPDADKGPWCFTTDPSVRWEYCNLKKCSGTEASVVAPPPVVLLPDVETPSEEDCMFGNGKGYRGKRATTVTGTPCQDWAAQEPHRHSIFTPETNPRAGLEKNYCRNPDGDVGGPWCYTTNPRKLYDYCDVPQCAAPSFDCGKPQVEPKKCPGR
Chain of Plasminogen (Homo sapiens) (P00747 581-810 limits assumed): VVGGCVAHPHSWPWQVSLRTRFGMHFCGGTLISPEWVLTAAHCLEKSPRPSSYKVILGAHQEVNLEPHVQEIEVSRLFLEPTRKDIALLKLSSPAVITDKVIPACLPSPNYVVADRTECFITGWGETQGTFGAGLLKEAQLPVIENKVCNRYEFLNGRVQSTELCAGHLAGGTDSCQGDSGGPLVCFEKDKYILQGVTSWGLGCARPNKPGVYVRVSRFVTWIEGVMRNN

SMILES	IC50 [1]	inhibition [2]	inhibition (Homo sapiens [3])	IC50 [4]	inhibition [5]	inhibition (Homo sapiens [6])	inhibition [7]	inhibition [8]	CC50 at 72 h [9]	inhibition [10]	inhibition [11]	inhibition (Trypsin (Homo sapiens))	inhibition [12]	IC50 [13]	IC50 [14]	inhibition (HEK293)
C[C@@H](O)[C@H](NC(=O)c1ccc(OCc2ccccc2)cc1)C(=O)N[C@@H](CCc1ccccc1)C(=O)NCc1cccc(Cl)c1	> 20 µM	Active	Active	0.21 µM	Active	Active	Active	Active	> 25 µM	Active	Active	Active	Active	> 20 µM	15 µM	44%
Cc1ccc(CNC(=O)[C@H](CCc2ccccc2)NC(=O)[C@@H](NC(=O)CCc2ccccc2C)[C@@H](C)O)cc1	> 20 µM	Active	Active	0.12 µM	Active	Active	Active	Active	2.3 µM	Active	Active	Active	Active	> 20 µM	0.69 µM	80%
C=CCNC(=O)[C@H](CCc1ccccc1)NC(=O)[C@@H](NC(=O)c1ccc(OCc2ccccc2)cc1)[C@@H](C)O	> 20 µM	Active	Active	0.1 µM	Active	Active	Active	Active	2.8 µM	Active	Active	Active	Active	> 20 µM	0.88 µM	99%
Cc1ccc(CNC(=O)[C@H](CCc2ccccc2)NC(=O)[C@H](CCc2ccccc2)NC(=O)[C@H](CCc2ccccc2)NC(=O)c2cnc(C)cn2)cc1	> 20 µM	Active	Active	0.016 µM	Active	Active	Active	Active	0.14 µM	Active	Active	Active	Active	> 20 µM	0.047 µM	79%
C[C@@H](O)[C@H](NC(=O)c1ccc(OCc2ccccc2)cc1)C(=O)N[C@@H](CCc1ccccc1)C(=O)NCc1ccccc1	> 20 µM	Active	Active	0.068 µM	Active	Active	Active	Active	1.4 µM	Active	Active	Active	Active	> 20 µM	0.71 µM	68%
Cc1ccc(CNC(=O)[C@H](CCc2ccccc2)NC(=O)[C@@H](NC(=O)C(C)(C)Oc2ccccc2Cl)[C@@H](C)O)cc1	> 20 µM	Active	Active	0.075 µM	Active	Active	Active	Active	1.5 µM	Active	Active	Active	Active	> 20 µM	0.69 µM	97%
CC(NC(=O)[C@H](CCc1ccccc1)NC(=O)[C@@H](NC(=O)c1ccc(OCc2ccccc2)cc1)[C@@H](C)O)c1ccccc1 (stereo partly specified)	> 20 µM	Active	Active	> 100 µM	Active	Active	Active	Active	9 µM	Active	Active	Active	Active	> 20 µM	> 50 µM	–
COc1ccc(CNC(=O)[C@@H](NC(=O)[C@H](Cc2cc(OC)c(OC)c(OC)c2)NC(=O)Cc2cccc(Oc3ccccc3)c2)C(C)C)c(O)c1	> 20 µM	Active	Active	0.015 µM	Active	Active	Active	Active	–	Active	Active	Active	Active	> 20 µM	–	–
C[C@H](NC(=O)[C@@H](N)Cc1ccc(OCc2ccccc2)cc1)C(=O)N[C@@H](Cc1c[nH]c2ccccc12)C(=O)NCc1ccccc1 (H-Tyr(Bn)-Ala-Trp-NHBn)	> 20 µM	Active	Active	–	Active	Active	Active	Active	–	Active	Active	Active	Active	> 20 µM	–	–
C[C@@H](O)[C@H](NC(=O)c1ccc(OCc2ccccc2)cc1)C(=O)N[C@@H](CCc1ccccc1)C(=O)NCCc1cccs1	> 20 µM	Active	Active	3.2 µM	Active	Active	Active	Active	> 25 µM	Active	Active	Active	Active	> 20 µM	> 50 µM	–
Cc1ccsc1CNC(=O)[C@H](CCc1ccccc1)NC(=O)[C@@H](NC(=O)c1ccc(OCc2ccccc2)cc1)[C@@H](C)O	> 20 µM	Active	Active	–	Active	Active	Active	Active	0.11 µM	Active	Active	Active	Active	> 20 µM	0.028 µM	81%
Cc1ccccc1CCC(=O)N[C@H](C(=O)N[C@@H](CCc1ccccc1)C(=O)NCc1ccccc1Cl)[C@@H](C)O	> 20 µM	Active	Active	–	Active	Active	Active	Active	2.7 µM	Active	Active	Active	Active	> 20 µM	0.33 µM	71%
